# Biological target: T1, Sodium- and chloride-dependent glycine transporter 2 (Homo sapiens, UniProt Q9Y345)
# T1 sequence (Q9Y345 whole entry): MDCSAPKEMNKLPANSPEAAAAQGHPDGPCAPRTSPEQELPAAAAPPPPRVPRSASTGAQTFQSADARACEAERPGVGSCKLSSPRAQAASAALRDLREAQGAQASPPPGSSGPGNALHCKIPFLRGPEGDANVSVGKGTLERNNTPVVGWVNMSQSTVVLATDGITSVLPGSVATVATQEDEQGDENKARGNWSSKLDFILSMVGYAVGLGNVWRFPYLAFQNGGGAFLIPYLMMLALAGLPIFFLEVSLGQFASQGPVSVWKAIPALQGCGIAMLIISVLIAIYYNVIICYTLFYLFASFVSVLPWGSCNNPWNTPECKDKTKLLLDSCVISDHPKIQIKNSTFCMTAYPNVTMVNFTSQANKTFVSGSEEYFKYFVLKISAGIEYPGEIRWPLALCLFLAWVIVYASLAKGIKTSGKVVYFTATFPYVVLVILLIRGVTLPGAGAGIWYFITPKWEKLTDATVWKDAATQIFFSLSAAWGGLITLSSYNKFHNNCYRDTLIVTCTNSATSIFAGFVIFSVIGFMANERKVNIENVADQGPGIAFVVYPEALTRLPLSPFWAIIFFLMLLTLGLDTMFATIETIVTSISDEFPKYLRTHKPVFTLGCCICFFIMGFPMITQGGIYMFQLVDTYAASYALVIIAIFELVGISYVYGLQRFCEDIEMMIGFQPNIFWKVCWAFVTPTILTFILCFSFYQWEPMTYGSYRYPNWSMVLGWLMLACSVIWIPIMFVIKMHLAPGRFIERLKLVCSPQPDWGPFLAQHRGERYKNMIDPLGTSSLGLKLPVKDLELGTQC
# Test: Inhibition of human GlyT2 expressed in CHO cells assessed as inhibition of [3H]glycine uptake by liquid scintillation counting
# Assay type: cell-based
# Conditions: not given
# Method in brief: (§1)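 [3H]-glycine uptake inhibition in cells transfected with human GlyT1 or human GlyT2 cDNA. EC50 values averaged from at least two independent experiments.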
row,SMILES,EC50
1,Cc1cccc2c1CN(C(=O)c1cc(S(C)(=O)=O)ccc1O[C@@H](C)C(F)(F)F)C2,> 30000 nM
2,CC(C)COc1ccc(S(C)(=O)=O)cc1C(=O)N1Cc2cc(C(F)(F)F)cnc2C1,> 30000 nM
3,C[C@H](Oc1ccc(S(C)(=O)=O)cc1C(=O)N1Cc2cccc(C#N)c2C1)C(F)(F)F,> 30000 nM
4,C[C@H](Oc1ccc(S(C)(=O)=O)cc1C(=O)N1Cc2ccccc2C1)C(F)(F)F,> 30000 nM
5,CS(=O)(=O)c1ccc(-c2ccc(F)c(F)c2)c(C(=O)N2Cc3cc(C(F)(F)F)cnc3C2)c1,> 30000 nM

# Now from value to compound:
row,EC50,SMILES
1,> 30000 nM,C[C@H](Oc1ccc(S(C)(=O)=O)cc1C(=O)N1Cc2ccc(N3CCN(C)CC3)cc2C1)C(F)(F)F
2,> 30000 nM,COc1ccc2c(c1)CN(C(=O)c1cc(S(C)(=O)=O)ccc1O[C@@H](C)C(F)(F)F)C2
3,> 30000 nM,CS(=O)(=O)c1ccc(N2CCOCC2)c(C(=O)N2Cc3cc(C(F)(F)F)cnc3C2)c1
4,> 30000 nM,C[C@H](Oc1ccc(S(C)(=O)=O)cc1C(=O)N1Cc2cnc(C(F)(F)F)cc2C1)C(F)(F)F
5,> 30000 nM,CS(=O)(=O)c1ccc(OCCC(F)(F)F)c(C(=O)N2Cc3cc(C(F)(F)F)cnc3C2)c1

# Test system: Mus musculus
# Test: Antipsychotic activity in po dosed mouse assessed as inhibition of L-687414-induced hyperlocomotion after 60 mins
# Assay type: functional
# Conditions: 1 h, read-out: ID50 (the source's name)
# Method in brief: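 Mice given compound orally, n = 8 per group; hyperlocomotion induced by L-687,414. Horizontal activity counts recorded over a 60-min period and reported as group means. ID50 (mg/kg) derived from dose-dependent inhibition of the L-687,414-induced response.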
row,SMILES,ED50
1,CS(=O)(=O)c1ccc(OCCC(F)(F)F)c(C(=O)N2Cc3cc(C(F)(F)F)cnc3C2)c1,3 mg/kg
2,CS(=O)(=O)c1ccc(-c2ccc(F)c(F)c2)c(C(=O)N2Cc3cc(C(F)(F)F)cnc3C2)c1,1 mg/kg

# Biological target: T2, Sodium- and chloride-dependent glycine transporter 1 (Homo sapiens, UniProt P48067)
# T2 sequence (P48067 whole entry): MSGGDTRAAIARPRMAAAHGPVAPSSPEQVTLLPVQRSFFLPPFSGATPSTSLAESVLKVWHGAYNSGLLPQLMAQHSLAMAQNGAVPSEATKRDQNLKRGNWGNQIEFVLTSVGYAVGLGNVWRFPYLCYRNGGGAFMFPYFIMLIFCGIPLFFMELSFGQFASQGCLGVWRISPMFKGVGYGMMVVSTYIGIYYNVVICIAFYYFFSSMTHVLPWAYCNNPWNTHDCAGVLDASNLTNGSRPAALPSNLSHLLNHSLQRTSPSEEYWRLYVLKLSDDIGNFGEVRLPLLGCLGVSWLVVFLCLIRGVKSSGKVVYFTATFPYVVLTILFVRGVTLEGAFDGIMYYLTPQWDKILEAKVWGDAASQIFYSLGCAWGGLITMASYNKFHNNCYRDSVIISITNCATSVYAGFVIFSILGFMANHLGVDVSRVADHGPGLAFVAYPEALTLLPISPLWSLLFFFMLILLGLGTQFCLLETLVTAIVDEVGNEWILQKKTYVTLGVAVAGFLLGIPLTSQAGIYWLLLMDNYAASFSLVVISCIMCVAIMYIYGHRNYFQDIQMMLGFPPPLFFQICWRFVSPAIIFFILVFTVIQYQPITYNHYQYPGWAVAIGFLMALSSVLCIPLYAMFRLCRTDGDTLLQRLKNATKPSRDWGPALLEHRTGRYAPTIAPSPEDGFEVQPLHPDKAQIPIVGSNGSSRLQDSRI
# Test: Inhibition of human GlyT1 expressed in CHO cells assessed as inhibition of [3H]glycine uptake by liquid scintillation counting
# Assay type: cell-based
# Conditions: not given
# Method in brief: as §1
row,SMILES,EC50
1,Cc1cccc2c1CN(C(=O)c1cc(S(C)(=O)=O)ccc1O[C@@H](C)C(F)(F)F)C2,3360 nM
2,CC(C)COc1ccc(S(C)(=O)=O)cc1C(=O)N1Cc2cc(C(F)(F)F)cnc2C1,30 nM
3,C[C@H](Oc1ccc(S(C)(=O)=O)cc1C(=O)N1Cc2cccc(C#N)c2C1)C(F)(F)F,770 nM
4,C[C@H](Oc1ccc(S(C)(=O)=O)cc1C(=O)N1Cc2ccccc2C1)C(F)(F)F,2540 nM
5,CS(=O)(=O)c1ccc(-c2ccc(F)c(F)c2)c(C(=O)N2Cc3cc(C(F)(F)F)cnc3C2)c1,30 nM

# The next lines start with the values.
row,EC50,SMILES
1,2080 nM,C[C@H](Oc1ccc(S(C)(=O)=O)cc1C(=O)N1Cc2ccc(N3CCN(C)CC3)cc2C1)C(F)(F)F
2,180 nM,COc1ccc2c(c1)CN(C(=O)c1cc(S(C)(=O)=O)ccc1O[C@@H](C)C(F)(F)F)C2
3,3000 nM,CS(=O)(=O)c1ccc(N2CCOCC2)c(C(=O)N2Cc3cc(C(F)(F)F)cnc3C2)c1
4,132 nM,C[C@H](Oc1ccc(S(C)(=O)=O)cc1C(=O)N1Cc2cnc(C(F)(F)F)cc2C1)C(F)(F)F
5,111 nM,CS(=O)(=O)c1ccc(OCCC(F)(F)F)c(C(=O)N2Cc3cc(C(F)(F)F)cnc3C2)c1

# Test system: not listed separately
# Test: Aqueous solubility of the compound by lyophilisate solubility assay
# Assay type: physicochemical
# Conditions: buffer
# Method in brief: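 LYSA: compound in DMSO solution lyophilized, then dissolved in 0.05 M phosphate buffer pH 6.5, stirred 1 h and shaken 2 h; solubility in µg/ml.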
row,SMILES,solubility
1,Cc1cccc2c1CN(C(=O)c1cc(S(C)(=O)=O)ccc1O[C@@H](C)C(F)(F)F)C2,73 µg/mL
2,CC(C)COc1ccc(S(C)(=O)=O)cc1C(=O)N1Cc2cc(C(F)(F)F)cnc2C1,445 µg/mL
3,C[C@H](Oc1ccc(S(C)(=O)=O)cc1C(=O)N1Cc2cccc(C#N)c2C1)C(F)(F)F,259 µg/mL
4,C[C@H](Oc1ccc(S(C)(=O)=O)cc1C(=O)N1Cc2ccccc2C1)C(F)(F)F,< 1 µg/mL
5,CS(=O)(=O)c1ccc(-c2ccc(F)c(F)c2)c(C(=O)N2Cc3cc(C(F)(F)F)cnc3C2)c1,42 µg/mL

# The remaining lines, values ahead:
row,solubility,SMILES
1,490 µg/mL,C[C@H](Oc1ccc(S(C)(=O)=O)cc1C(=O)N1Cc2ccc(N3CCN(C)CC3)cc2C1)C(F)(F)F
2,46 µg/mL,COc1ccc2c(c1)CN(C(=O)c1cc(S(C)(=O)=O)ccc1O[C@@H](C)C(F)(F)F)C2
3,495 µg/mL,CS(=O)(=O)c1ccc(N2CCOCC2)c(C(=O)N2Cc3cc(C(F)(F)F)cnc3C2)c1
4,470 µg/mL,C[C@H](Oc1ccc(S(C)(=O)=O)cc1C(=O)N1Cc2cnc(C(F)(F)F)cc2C1)C(F)(F)F
5,513 µg/mL,CS(=O)(=O)c1ccc(OCCC(F)(F)F)c(C(=O)N2Cc3cc(C(F)(F)F)cnc3C2)c1

# Biological target: hERG (KCNH2) (Homo sapiens, UniProt Q12809)
# Sequence (Q12809 whole entry): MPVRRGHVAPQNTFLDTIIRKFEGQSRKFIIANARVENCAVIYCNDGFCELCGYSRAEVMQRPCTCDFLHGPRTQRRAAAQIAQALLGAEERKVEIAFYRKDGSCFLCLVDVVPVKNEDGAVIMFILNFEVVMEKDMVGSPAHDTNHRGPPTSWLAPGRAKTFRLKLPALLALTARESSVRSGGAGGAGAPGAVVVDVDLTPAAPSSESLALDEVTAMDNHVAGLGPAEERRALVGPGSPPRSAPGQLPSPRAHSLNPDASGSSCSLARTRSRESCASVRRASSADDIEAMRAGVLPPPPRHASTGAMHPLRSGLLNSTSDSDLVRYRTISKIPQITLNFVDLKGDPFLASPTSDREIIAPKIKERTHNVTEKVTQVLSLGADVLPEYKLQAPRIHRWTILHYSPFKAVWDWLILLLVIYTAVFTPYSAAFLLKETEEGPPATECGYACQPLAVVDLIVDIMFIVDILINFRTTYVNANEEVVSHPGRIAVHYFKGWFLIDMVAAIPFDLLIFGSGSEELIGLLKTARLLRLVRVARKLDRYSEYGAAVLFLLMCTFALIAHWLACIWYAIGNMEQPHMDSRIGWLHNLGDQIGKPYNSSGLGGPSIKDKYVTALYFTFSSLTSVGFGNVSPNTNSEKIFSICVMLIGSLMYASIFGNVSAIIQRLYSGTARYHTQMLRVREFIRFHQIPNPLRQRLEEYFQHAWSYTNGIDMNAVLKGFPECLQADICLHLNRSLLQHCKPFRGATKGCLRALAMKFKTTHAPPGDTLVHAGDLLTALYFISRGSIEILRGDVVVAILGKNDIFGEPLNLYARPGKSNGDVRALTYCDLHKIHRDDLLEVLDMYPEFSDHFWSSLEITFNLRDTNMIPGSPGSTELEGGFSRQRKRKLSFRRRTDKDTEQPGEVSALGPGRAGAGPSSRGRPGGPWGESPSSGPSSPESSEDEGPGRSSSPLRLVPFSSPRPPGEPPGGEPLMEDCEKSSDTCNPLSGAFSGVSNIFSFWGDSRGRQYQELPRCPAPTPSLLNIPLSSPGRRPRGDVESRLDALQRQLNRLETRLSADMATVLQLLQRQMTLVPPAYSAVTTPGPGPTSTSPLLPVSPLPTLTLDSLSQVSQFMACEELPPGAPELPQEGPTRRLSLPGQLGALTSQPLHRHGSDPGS
# Test: Inhibition of human ERG at 10 uM by patch clamp assay
# Conditions: not given
# Method in brief: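 hERG block measured by patch clamp at 10 µM; values averaged from at least two independent experiments.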
row,SMILES,inhibition at 10 µM
1,CC(C)COc1ccc(S(C)(=O)=O)cc1C(=O)N1Cc2cc(C(F)(F)F)cnc2C1,37%
2,CS(=O)(=O)c1ccc(-c2ccc(F)c(F)c2)c(C(=O)N2Cc3cc(C(F)(F)F)cnc3C2)c1,38%

# Test system: not listed separately
# Test: Permeability of the compound by PAMPA
# Assay type: ADME
# Conditions: read-out: permeability
# Method in brief: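 PAMPA: permeation constant Pe (10^-6 cm/s) measured through artificial membranes.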
row,SMILES,Papp
1,Cc1cccc2c1CN(C(=O)c1cc(S(C)(=O)=O)ccc1O[C@@H](C)C(F)(F)F)C2,4.2 ×10⁻⁶ cm/s
2,CC(C)COc1ccc(S(C)(=O)=O)cc1C(=O)N1Cc2cc(C(F)(F)F)cnc2C1,5.5 ×10⁻⁶ cm/s
3,C[C@H](Oc1ccc(S(C)(=O)=O)cc1C(=O)N1Cc2cccc(C#N)c2C1)C(F)(F)F,0.8 ×10⁻⁶ cm/s
4,C[C@H](Oc1ccc(S(C)(=O)=O)cc1C(=O)N1Cc2ccccc2C1)C(F)(F)F,0.8 ×10⁻⁶ cm/s
5,CS(=O)(=O)c1ccc(-c2ccc(F)c(F)c2)c(C(=O)N2Cc3cc(C(F)(F)F)cnc3C2)c1,6.4 ×10⁻⁶ cm/s

# More lines, now with the values ahead:
row,Papp,SMILES
1,1.5 ×10⁻⁶ cm/s,C[C@H](Oc1ccc(S(C)(=O)=O)cc1C(=O)N1Cc2ccc(N3CCN(C)CC3)cc2C1)C(F)(F)F
2,2.7 ×10⁻⁶ cm/s,COc1ccc2c(c1)CN(C(=O)c1cc(S(C)(=O)=O)ccc1O[C@@H](C)C(F)(F)F)C2
3,0.9 ×10⁻⁶ cm/s,CS(=O)(=O)c1ccc(N2CCOCC2)c(C(=O)N2Cc3cc(C(F)(F)F)cnc3C2)c1
4,3.9 ×10⁻⁶ cm/s,C[C@H](Oc1ccc(S(C)(=O)=O)cc1C(=O)N1Cc2cnc(C(F)(F)F)cc2C1)C(F)(F)F
5,4.3 ×10⁻⁶ cm/s,CS(=O)(=O)c1ccc(OCCC(F)(F)F)c(C(=O)N2Cc3cc(C(F)(F)F)cnc3C2)c1

# Reference: ChEMBL document CHEMBL1629713, “Discovery of benzoylisoindolines as a novel class of potent, selective and orally active GlyT1 inhibitors” (Bioorg Med Chem Lett, 2010)
